One assay has as its system hepatitis B virus (HBV). Briefly: Real-time immune-absorbance PCR. The class given is cell-based. The following applies: for Fold HBV reduction / Reduction of HBV virion levels in culture medium: G2.215 cells; for Fold HBV reduction: 10 μM compound, HBV DNA in culture medium by IA-PCR; for Reduction of HBV virion levels in culture medium: 5μM.
A further assay relates to Varicella Zoster Virus. The following applies: ref Mekler et al., 1969; cited from earlier work.
A further assay concerns HBV virions. The class given is cell-based, hepatitis B virus. The following applies: HepDE19 cells, 5 day treatment. In short, it runs like this:
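HepDE19 cells (DMEM/F12, 10% FBS, tetracycline-suppressed) were switched to tet-free medium for 5 days, then dosed for 5 days at several concentrations (0.5% DMSO final). Virions from 1ml clarified medium were precipitated with 10% PEG8000 (final), 1 h at 4°C, pelleted and dissolved in TNE pH7.4. Run on non-denaturing 1% agarose to separate virions from naked nucleocapsids, then blotted and hybridized with labeled HBV probe.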

For the next assay, the system named is influenza virus. The settings on record: ref Mekler et al., 1969; cited from earlier work.
Assay [1] has as its system HBV replication. Nature of the assay: Southern blot of cellular HBV DNA in HepDE19 cells. The class given is cell-based, hepatitis B virus. The following applies: up to 10 μM. In short, it runs like this: (§1)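 Cytoplasmic core DNA: one 6-well-plate well lysed 10 min at 37°C in Tris-EDTA pH 8.0 with NP40/sucrose. Nuclei removed; capsids PEG8000/NaCl-precipitated 2 h at 4°C, pronase/SDS-digested 1 h at 37°C, phenol-extracted, ethanol-precipitated. Half run on 1.5% agarose, depurinated, denatured, neutralised, blotted and probed with α-32P-UTP HBV probe for RC, DSL and SS forms. HepDE19 tet-free 5 days before dosing; G2.215 kept in G418.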

Another assay has as its system feline herpesvirus-1. The following applies: ref Romanowski et al., 1999; Storey et al., 2002; cited from earlier work.
Assay [2] relates to HBV large surface protein (LHBs). Briefly: Western blot of LHBs-containing HBV particles in G2.215 culture medium. The class given is cell-based, hepatitis B virus. The settings on record: G2.215 cells, 10 or 20μM, 6 day treatment.
Assay [3] relates to HBV replication. Briefly: Southern blot of cellular HBV replication intermediates in G2.215 cells. The class given is cell-based, hepatitis B virus. The following applies: any concentration tested. In short, it runs like this: as §1
Another assay concerns equine herpesvirus-4. The settings on record: ref Romanowski et al., 1999; Storey et al., 2002; cited from earlier work.

This is an account of results in article PMC3628437 (Antiviral research, 2013).

`C[C@@H]1C/C=C/C=C/C=C/C=C/[C@H](O[C@@H]2O[C@H](C)[C@@H](O)[C@H](N)[C@@H]2O)C[C@@H]2O[C@](O)(C[C@@H](O)C[C@H]3O[C@@H]3/C=C/C(=O)O1)C[C@H](O)[C@H]2C(=O)O` [Natamycin]: in the assay with hepatitis B virus (HBV) (6 days), the “Fold HBV reduction” value came out at 4 Fold.
Turning to `Nc1ccn([C@@H]2CS[C@H](CO)O2)c(=O)n1` [lamivudine], in the assay with hepatitis B virus (HBV) (30μM, 6 days, carrier alone CT ~26 undiluted), the “CT of medium from treated G2.215 cells” value is 30–31 CT.
On to `O=C(c1ccc(OCCN2CCCCC2)cc1)c1c(-c2ccc(O)cc2)sc2cc(O)ccc12` [Raloxifene], for which the “Fold HBV reduction” value in the assay on hepatitis B virus (HBV) (6 days) is recorded as 3.5 Fold.
As to `C=Cc1c(C)c2cc3nc(c4c5[n-]c(cc6nc(cc1[n-]2)C(C)=C6CC)c(C)c5C(=O)[C@@H]4C(=O)OC)[C@@H](CCC(=O)O)[C@@H]3C.[Mg+2]` [Chlorophyllide], the Inactivation of virus entry in the assay with Varicella Zoster Virus and in the assay on influenza virus was “inactivate” throughout. In addition, the “Formation and secretion of nucleocapsids” value with HBV virions is on record as “not affected”. Also, the “Viral particles in cell culture medium” value in the assay with HBV virions is reported as “reduces viral particles in the cell culture medium in a dose-dependent manner”. In the assay on HBV replication [1], the “RC or SS DNA levels (cellular HBV DNA)” value is recorded as “did not repress”. Besides, in the assay with hepatitis B virus (HBV), the “Reduction of HBV virion levels in culture medium” value is recorded as ~ 2 CT. In addition, in the assay on hepatitis B virus (HBV) (6 days), the “Fold HBV reduction” value came to 4 Fold.
Regarding `CCCOc1ccc(C(=O)OCCN(CC)CC)cc1N` [Proparacaine], the Inactivation of virus entry with feline herpesvirus-1 and in the assay with equine herpesvirus-4 was “can inactivate” in each case. Also, the “Inhibition of secretion of HBV particles containing LHBs in culture medium” value in assay [2] is recorded as 3- to 4 fold. Besides, the “Level of relaxed circular HBV DNA (RC-DNA) versus untreated control” value in the assay on HBV replication [3] is “no reduction”. Moreover, the “Reduction of HBV virion levels in culture medium” value in the assay on hepatitis B virus (HBV) is ~ 3 CT. Moreover, the “Fold HBV reduction” value in the assay with hepatitis B virus (HBV) (6 days) stood at 6 Fold. The IC50 in the assay with hepatitis B virus (HBV) (Hepatitis B virus, read-out: IC50 against HBV) turned out to be 1 µM.

A word on the IC50: it is the concentration at which inhibition is half-maximal.
